Results from publication PMC2850055 (Analytical chemistry, 2009).
Entries after “also recorded” stand apart in the source; their conditions may differ. Starred links: 1 amine or outer side, 2 acyl side, 3 side chain; linkers in the order of their positions; H or OH if unused. Non-standard residues stand in square brackets, D forms with d. Residues, ends and D or L forms follow the SMILES beside them. *: point of attachment. X2 = CCC(=O)CC1CC(C)CC(C(=O)[*:2])N1[*:1]; X1 = CCCCCCCCC(C)C(=O)*; Aib = CC(C)(N)C(=O)O; X3 = CC(CN(C)CCO)N*

Legend:
[1] = system: AQP1-expressing fibroblasts (2497 cells); assay: Calcein fluorescence quenching cell volume assay in 2497 fibroblasts; type: cell-based, mouse; conditions: 0.2 mM, 3 min preincubation, hyperosmotic challenge
How it was run: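 Mouse 2497 fibroblasts with endogenous AQP1 were grown in DMEM with 10% FBS at 37 °C. Cells were plated at 12 000 per well and assayed 24–48 h later at 80–85% confluence. They were loaded with 10 μM calcein-AM for 45 min at 37 °C and preincubated with the agent before the osmotic step. Fluorescence was read at ex 490/em 520 nm every 0.5 s: 15 s baseline, 35 s after hyperosmolar PBS (0.5 M NaCl), then 40 s after water. Shrinkage time constant came from an exponential fit.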

[2] = system: primary mouse astrocytes expressing endogenous AQP4; assay: Calcein fluorescence quenching cell volume assay in primary mouse astrocytes; type: cell-based; conditions: for alteration of water flux kinetics / cell volume regulation (RVI, RVD, shrinkage): 20 μM, 15 min incubation, osmotic shock
[3] = target: T1, AQP1 (native, erythrocytes) (Rattus norvegicus, UniProt P29975); assay: Stopped-flow light scattering water transport in erythrocytes; type: cell-based
T1 sequence (P29975 1-269): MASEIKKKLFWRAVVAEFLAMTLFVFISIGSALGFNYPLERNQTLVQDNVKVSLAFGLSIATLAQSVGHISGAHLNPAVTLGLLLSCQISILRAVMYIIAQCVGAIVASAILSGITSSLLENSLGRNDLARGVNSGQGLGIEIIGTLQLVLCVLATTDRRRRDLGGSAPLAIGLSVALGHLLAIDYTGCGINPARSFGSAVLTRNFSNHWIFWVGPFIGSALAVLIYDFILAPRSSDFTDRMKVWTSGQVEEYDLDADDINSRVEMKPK
How it was run: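 Erythrocytes came from heparinised Wistar rat blood, were washed three times in PBS (800g, 4 °C, 10 min) and used within 24 h. At 1% haematocrit in PBS they were preincubated 15 min with test compound, then stopped-flow mixed with equal-volume hyperosmolar PBS to give a 250 mOsm inward gradient. Shrinkage was recorded by light scattering at 600 nm at 12 °C.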

[4] = target: AQP4 (Rattus norvegicus, UniProt P47863); type: biochemical
How it was run: (§1)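 Plasma membrane vesicles from rat TNC1 cells were made by homogenisation in sucrose/EDTA/protease-inhibitor buffer (pH 7.2), a 4000g 15 min spin, then pelleting of the supernatant at 17 000g for 45 min. Vesicles at 0.5 mg protein/mL in 50 mM sucrose, 10 mM Tris-HCl pH 7.4 were preincubated 15 min with test compound. Stopped-flow mixing imposed a 250 mOsm inward sucrose gradient. Volume decrease was followed by 90° scatter at 530 nm, and time constant was computed.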

[5] = system: vesicles from TNC1-untransfected cells; assay: Stopped-flow light scattering in vesicles from untransfected TNC1 cells; type: biochemical, rat; conditions: 20 μM, data not shown
How it was run: as §1

[6] = target: AQP4 (M23 isoform) in transfected TNC1 cells (Rattus norvegicus, UniProt P47863); assay: Calcein fluorescence quenching cell volume assay in AQP4-transfected TNC1 cells; type: cell-based; conditions: 20 uM
How it was run: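 Rat TNC1 astrocytoma cells were stably co-transfected with rat AQP4 M23 (aa23–323) cDNA and a puromycin-resistance vector, then maintained in 2 μg/mL puromycin. Cells were plated at 12 000 per well and loaded with 10 μM calcein-AM for 45 min at 37 °C. Test compound was given for 15 min at 20 μM final. Calcein fluorescence (490/520 nm) was recorded every 0.5 s through a hyperosmolar NaCl challenge and isosmotic restoration. Shrinkage time constant came from an exponential fit.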

Chain of AQP4 (P47863 23-323): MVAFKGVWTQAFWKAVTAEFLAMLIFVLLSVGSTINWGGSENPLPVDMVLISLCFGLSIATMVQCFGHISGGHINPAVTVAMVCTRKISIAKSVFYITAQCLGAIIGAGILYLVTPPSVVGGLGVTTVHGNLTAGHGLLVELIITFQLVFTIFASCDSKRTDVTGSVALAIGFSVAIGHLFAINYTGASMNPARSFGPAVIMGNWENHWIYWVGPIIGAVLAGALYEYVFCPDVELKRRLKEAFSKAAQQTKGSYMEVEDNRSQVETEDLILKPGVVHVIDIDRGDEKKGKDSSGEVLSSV
Chain of AQP4 (M23 isoform) in transfected TNC1 cells (P47863 23-323): as above

SMILES: [Cl][Hg][Cl] [HgCl2, mercuric chloride]
- reduction of the cell shrinkage rate [1]: 52.7 ± 3%
- effect on time course/kinetics of cell shrinkage ([2]; astrocytes pretreated with 0.2 mM, 3 min): did not change significantly; also recorded: lack of effect

SMILES: CCC[CH2][Sn]([CH2]CCC)([CH2]CCC)[O]c1cc(Cl)c(Cl)cc1Cl [NSC164914, tributyl-(2,4,5-trichlorophenoxy)stannane]
- effect on AQP1 [3]: inhibitory effects
- inhibition of the shrinkage rate ([3]; 40 μM): ~ 64%
- alteration of water flux kinetics / cell volume regulation (RVI, RVD, shrinkage) [2]: affected shrinkage rate
- effect on AQP4 [4]: inhibitory effects
- reduction of shrinkage kinetics [5]: no significant reduction

SMILES: CCC[CH2][Pb]([Cl])([CH2]CCC)[CH2]CCC [NSC168597, tributyl-chloroplumbane]
- effect on AQP1 [3]: inhibitory effects
- effect on AQP4 [4]: inhibitory effects

SMILES: CCCCCCCCC(C)C(=O)N1CCCC1C(=O)N1C(CC(=O)CC)CC(C)CC1C(=O)NC(C)C(=O)NC(C)(C)C(=O)NC(C)(C)C(=O)NC(C(=O)NC(C)C(=O)NC(C)(C)C(=O)NC(C)(C)C(=O)NC(C)CN(C)CCO)C(C)CC (stereo not shown) [NSC301460, trichopolin] (X1-P[X2]A[Aib][Aib]IA[Aib][Aib]-X3; configuration not given here)
- alteration of water flux kinetics / cell volume regulation (RVI, RVD, shrinkage) [2]: affected shrinkage rate

SMILES: CCCCCn1cc2c3c(cccc31)C1C=C(C)CN(C)[C@@H]1C2.Cc1ccc(C(=O)OC(C(=O)O)C(OC(=O)c2ccc(C)cc2)C(=O)O)cc1 (stereo not shown) [NSC600681]
- AQP4-mediated cell shrinkage time constant [6]: significantly longer

SMILES: COc1ccc(CCN2CCC(Nc3nc4ccccc4n3Cc3ccc(F)cc3)CC2)cc1 [astemizole]
- alteration of water flux kinetics / cell volume regulation (RVI, RVD, shrinkage) [2]: Altered cell volume regulation

SMILES: OCCN1CCN(CCCN2c3ccccc3Sc3ccc(C(F)(F)F)cc32)CC1 [fluphenazine]
- alteration of water flux kinetics / cell volume regulation (RVI, RVD, shrinkage) [2]: Altered cell volume regulation
